Laboratory results reported in ChEMBL document CHEMBL1125569, “5-HT3 receptor antagonists. 1. New quinoline derivatives” (J Med Chem, 1992).

Assays:
[1] = target: T1, Serotonin 3 (5-HT3) receptor (Rattus norvegicus, UniProt P35563+Q9JJ16); experiment: Ability to displace [3H]quipazine binding to 5-hydroxytryptamine 3 receptor sites in NG 108-15.; type: protein-complex assay
T1 sequence (P35563 whole entry): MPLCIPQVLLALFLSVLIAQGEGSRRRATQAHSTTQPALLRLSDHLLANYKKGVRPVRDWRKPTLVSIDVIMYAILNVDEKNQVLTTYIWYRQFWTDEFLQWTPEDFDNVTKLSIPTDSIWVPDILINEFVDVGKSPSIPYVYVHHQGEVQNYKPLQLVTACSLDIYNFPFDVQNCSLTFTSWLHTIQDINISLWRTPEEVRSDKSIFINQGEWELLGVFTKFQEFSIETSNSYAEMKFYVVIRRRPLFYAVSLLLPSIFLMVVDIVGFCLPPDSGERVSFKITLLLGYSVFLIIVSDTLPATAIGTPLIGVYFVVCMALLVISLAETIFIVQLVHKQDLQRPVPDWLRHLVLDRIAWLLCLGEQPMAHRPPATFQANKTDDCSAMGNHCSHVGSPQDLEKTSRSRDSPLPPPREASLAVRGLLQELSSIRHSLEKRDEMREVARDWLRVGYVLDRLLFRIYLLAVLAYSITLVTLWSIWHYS
T1 sequence (Q9JJ16 whole entry): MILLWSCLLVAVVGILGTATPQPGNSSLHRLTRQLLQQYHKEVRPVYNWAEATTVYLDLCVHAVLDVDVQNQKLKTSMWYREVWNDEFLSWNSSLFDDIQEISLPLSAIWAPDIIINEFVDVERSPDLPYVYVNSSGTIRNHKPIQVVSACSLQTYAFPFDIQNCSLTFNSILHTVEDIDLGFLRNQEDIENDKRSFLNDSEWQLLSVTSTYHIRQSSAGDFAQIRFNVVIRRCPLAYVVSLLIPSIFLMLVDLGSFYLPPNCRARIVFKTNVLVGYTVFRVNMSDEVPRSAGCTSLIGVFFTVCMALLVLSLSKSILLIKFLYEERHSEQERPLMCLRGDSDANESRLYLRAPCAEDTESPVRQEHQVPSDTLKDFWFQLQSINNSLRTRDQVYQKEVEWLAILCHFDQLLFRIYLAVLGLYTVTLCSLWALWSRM
In short: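 Membranes from 3 × 10^6 NG 108-15 cells in 20 mM Tris-HCl pH 7.5 with 154 mM NaCl. Incubated with 2 nM [3H]quipazine and varying test concentrations, 37 °C for 60 min. Stopped with ice-cold buffer, then GF/C filtration and scintillation counting. Nonspecific binding defined with 10 μM MDL 72222. […] Mean ± SEM, n = 3.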

[2] = target: Serotonin 3 (5-HT3) receptor (Rattus norvegicus) (UniProt P35563+Q9JJ16); experiment: Inhibition of 5-HT induced bradycardia [Benzold-Jarisch (BJ) reflex test] in rats at 5 min administered intravenously; type: functional
In short: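 Male Wistar rats (230–330 g) under urethane (1.25 g/kg ip), tracheal cannula. Blood pressure taken from the left carotid, heart rate from the pressure trace. Compounds given iv via jugular vein. Bezold-Jarisch reflex evoked by bolus iv 5-HT 30 μg/kg, with challenges every 12 min. ED50 is the dose halving 5-HT bradycardia, by linear regression, 4 rats.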

Rattus norvegicus = species on record: Rattus norvegicus; experiment: animal or person; type: functional; details: 5 min
[3] = target: T1, Serotonin 3 (5-HT3) receptor; experiment: Compound was evaluated for its ability to displace [3H]quipazine binding to 5-hydroxytryptamine 3 receptor sites in NG 108-15.; type: protein-complex assay

SMILES | Ki [1] | ED50 [2] | ED50 (Rattus norvegicus) | Ki [3]
CCCCn1c(=O)cc(C(=O)OC2CC3CCC(C2)N3C)c2cc(C)ccc21 (stereo not drawn) | 44 nM |  |  | 
CCCn1c(=O)cc(C(=O)NC2CC3CCC(C2)N3C)c2ccccc21 (stereo not drawn) | 67 nM |  |  | 
COc1cc(C(=O)OC2CC3CCC(C2)N3C)c2ccccc2n1 (stereo not drawn) | 0.58 nM | 5.64 mg/kg |  | 
CN1C2CCC1CC(NC(=O)c1cc(O)nc3ccccc13)C2 (stereo not drawn) | > 100 nM |  |  | 
CCCCCCn1c(=O)cc(C(=O)OC2CC3CCC(C2)N3C)c2ccccc21 (stereo not drawn) | 1.1 nM |  |  | 
CC(C)n1c(=O)cc(C(=O)OC2CC3CCC(C2)N3C)c2ccccc21 (stereo not drawn) | 0.032 nM | 0.081 mg/kg |  | 
CN1C2CCC1CC(NC(=O)c1cc(=O)n(-c3ccccc3)c3ccccc13)C2 (stereo not drawn) | 63 nM |  |  | 
CN1C2CCC1CC(OC(=O)c1cc(=O)n(-c3ccccc3)c3ccccc13)C2 (stereo not drawn) | 0.51 nM | 0.044 mg/kg |  | 
Cc1nccn1CC1CCc2c(c3ccccc3n2C)C1=O (stereo not drawn) [ONDANSETRON] |  |  | 0.021 mg/kg | 
CN1C2CCC1CC(OC(=O)c1cc(=O)n(C)c3ccccc13)C2 (stereo not drawn) | 2.6 nM | 0.18 mg/kg |  | 
CCCCOc1cc(C(=O)NC2CC3CCC(C2)N3C)c2ccccc2n1 (stereo not drawn) | 19 nM |  |  | 
CCn1c(=O)cc(C(=O)OC2CC3CCC(C2)N3C)c2ccccc21 (stereo not drawn) | 1.1 nM | 0.022 mg/kg |  | 
CN1C2CCC1CC(OC(=O)c1ccnc3ccccc13)C2 (stereo not drawn) |  |  |  | 7.1 nM
CCCCn1c(=O)c(CC)c(C(=O)OC2CC3CCC(C2)N3C)c2ccccc21 (stereo not drawn) | 160 nM |  |  | 
CCCCn1c(=O)cc(C(=O)OC2CC3CCC(C2)N3C)c2ccccc21 (stereo not drawn) | 0.68 nM | 0.041 mg/kg |  | 
CCCOc1cc(C(=O)OC2CC3CCC(C2)N3C)c2ccccc2n1 (stereo not drawn) | 0.32 nM | 6.78 mg/kg |  | 
CC(C)Cn1c(=O)cc(C(=O)OC2CC3CCC(C2)N3C)c2ccccc21 (stereo not drawn) | 0.47 nM | 0.069 mg/kg |  | 
CCCn1c(=O)cc(C(=O)OC2CC3CCC(C2)N3C)c2ccccc21 (stereo not drawn) | 0.45 nM | 0.33 mg/kg |  | 

SMILES | Ki [1] | ED50 [2] | ED50 (Rattus norvegicus) | Ki [3]
CCCCCn1c(=O)cc(C(=O)OC2CC3CCC(C2)N3C)c2ccccc21 (stereo not drawn) | 0.96 nM | 0.059 mg/kg |  | 
CCCOc1cc(C(=O)NC2CC3CCC(C2)N3C)c2ccccc2n1 (stereo not drawn) | 42 nM |  |  | 
CC(C)Oc1cc(C(=O)OC2CC3CCC(C2)N3C)c2ccccc2n1 (stereo not drawn) | 0.31 nM | 1.62 mg/kg |  | 
CCCCn1c(=O)c(CC)c(C(=O)NC2CC3CCC(C2)N3C)c2ccccc21 (stereo not drawn) | > 100 nM |  |  | 
CCCCCOc1cc(C(=O)OC2CC3CCC(C2)N3C)c2ccccc2n1 (stereo not drawn) | 0.86 nM | 1.13 mg/kg |  | 
CCOc1cc(C(=O)OC2CC3CCC(C2)N3C)c2ccccc2n1 (stereo not drawn) | 0.88 nM | 0.07 mg/kg |  | 
CCCCN1C(=O)CC(C(=O)OC2CC3CCC(C2)N3C)c2ccccc21 (stereo not drawn) | 8.7 nM |  |  | 
CC(C)COc1cc(C(=O)OC2CC3CCC(C2)N3C)c2ccccc2n1 (stereo not drawn) | 0.44 nM | 0.24 mg/kg |  | 
CCCCCCOc1cc(C(=O)OC2CC3CCC(C2)N3C)c2ccccc2n1 (stereo not drawn) | 3.2 nM | 7.68 mg/kg |  | 
CN1C2CCC1CC(NC(=O)c1ccnc3ccccc13)C2 (stereo not drawn) | > 100 nM |  |  | 
CC(C)CCn1c(=O)cc(C(=O)OC2CC3CCC(C2)N3C)c2ccccc21 (stereo not drawn) | 1.5 nM | 0.059 mg/kg |  | 
CN1C2CCC1CC(OC(=O)c1cc(=O)n(Cc3ccccc3)c3ccccc13)C2 (stereo not drawn) | 1.3 nM |  |  | 
CCCCOc1cc(C(=O)OC2CC3CCC(C2)N3C)c2ccccc2n1 (stereo not drawn) | 0.39 nM | 0.2 mg/kg |  | 
CN1C2CCC1CC(OC(=O)c1cc(O)nc3ccccc13)C2 (stereo not drawn) |  |  | 0.017 mg/kg | 4.4 nM
CCCCn1c(=O)cc(C(=O)NC2CC3CCC(C2)N3C)c2ccccc21 (stereo not drawn) | 60 nM |  |  | 
CC(C)Oc1cc(C(=O)NC2CC3CCC(C2)N3C)c2ccccc2n1 (stereo not drawn) | 53 nM |  |  | 
CN1C2CCC1CC(NC(=O)c1cc(=O)n(C)c3ccccc13)C2 (stereo not drawn) | > 100 nM |  |  | 
